This note sets out measurements from ChEMBL document CHEMBL1123737, “Synthesis, absolute configuration, and antibacterial activity of 6,7-dihydro-5,8-dimethyl-9-fluoro-1-oxo-1H,5H- benzo[ij]quinolizine-2-carboxylic acid” (1987).

Assay [1] has as its system Enterococcus faecalis. The assay can be described thus: In vitro antibacterial activity against Streptococcus Streptococcus faecalis ATCC 10741. It is filed as functional. The method in brief:
(§1)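 Agar dilution MIC. DMSO stocks at 5 mg/mL were serially 2-fold diluted in nutrient broth and mixed into Mueller-Hinton agar, with 5% defibrinated rabbit blood for hemophilic bacteria. Final range was 12.5 to 0.006 µg/mL. Overnight growth was suspended in saline to McFarland 6 (2 × 10^6/mL) and Steers-replicated. Plates were incubated 30 h at 37 °C; MIC was the lowest concentration preventing visible growth.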

In another assay the test system is Escherichia coli. As to the kind of experiment: In vitro antibacterial activity against Escherichia coli ATCC 15221. It is filed as functional. Put shortly:
as §1

The subject of the next assay is Haemophilus influenzae. The assay can be described thus: In vitro antibacterial activity against Haemophilus influenzae ATCC 9333. It is filed as functional. The method in brief:
as §1

The next assay has as its system Staphylococcus aureus. The assay can be described thus: In vitro antibacterial activity against Staphylococcus aureus ATCC 6538-P. In kind it is functional. The method in brief:
as §1

Assay [2] relates to Staphylococcus epidermidis. As to the kind of experiment: In vitro antibacterial activity against Staphylococcus epidermidis ATCC 12228. It is filed as functional. Put shortly: as §1
Assay [3] is described as follows: In vitro antibacterial activity against Pseudomonas cepacia ATCC 25608. It is filed as functional. Particulars: Burkholderia cepacia. The method in brief:
as §1

The subject of another assay is Streptococcus pyogenes. As to the kind of experiment: In vitro antibacterial activity against Streptococcus pyogenes ATCC 1961-1. It is filed as functional. Put shortly: as §1
In a further assay the test system is Enterobacter cloacae. As to the kind of experiment: In vitro antibacterial activity against Enterobacter cloacae ATCC 23355. It is filed as functional. Put shortly: as §1
The next assay has as its system Proteus mirabilis. The assay can be described thus: In vitro antibacterial activity against Proteus mirabilis-R 119. It is filed as functional. The method in brief:
as §1

The test system of another assay is Bordetella pertussis. As to the kind of experiment: In vitro antibacterial activity against Bordetella pertussis ATCC 10380. In kind it is functional. The method in brief: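 Agar dilution on Mueller-Hinton agar with drug from 5 mg/mL DMSO stocks, 2-fold diluted through nutrient broth to 12.5–0.006 µg/mL. Inoculum was applied by Steers replicator. MIC was read as the lowest concentration with no visible growth.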

A further assay relates to Klebsiella pneumoniae. The assay can be described thus: In vitro antibacterial activity against Klebsiella pneumoniae ATCC 23357. In kind it is functional. The method in brief:
as §1

The test system of a further assay is Serratia marcescens. The assay can be described thus: In vitro antibacterial activity against Serratia marcescens ATCC 8100. In kind it is functional. Put shortly:
as §1

The nature of assay [4]: In vitro antibacterial activity against Salmonella typhi-CDC M4694. It is filed as functional, salmonella typhosa. The method in brief:
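Agar dilution MIC: compounds dissolved in DMSO (5 mg/mL stock), 2-fold serial dilutions in nutrient broth, mixed into Mueller-Hinton agar; series 12.5 down to 0.006 μg/mL. Overnight culture suspended in saline to McFarland 6 (2 × 10^6/mL), spotted with Steers replicator. Incubated 37 °C for 30 h; MIC = lowest concentration preventing visible growth.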

For the next assay, the system named is Pseudomonas aeruginosa. The assay can be described thus: In vitro antibacterial activity against Pseudomonas aeruginosa ATCC 15422. It is filed as functional. Put shortly:
as §1

Assay [5] relates to Enterococcus faecalis. As to the kind of experiment: In vitro antibacterial activity against Streptococcus faecalis ATCC 10741. It is filed as functional. Put shortly:
as §1

≈ marks a conversion by molar mass, not a printed value.

`Cc1c(F)cc2c(=O)c(C(=O)O)cn3c2c1CCC3`: the MIC turned out to be 12.5 µg/mL (≈ 47.8 µM) against Enterococcus faecalis [1]; 0.8 µg/mL (≈ 3.06 µM) in the assay on Escherichia coli; 0.1 µg/mL (≈ 0.383 µM) against Haemophilus influenzae; 0.8 µg/mL (≈ 3.06 µM) against Staphylococcus aureus; 1.6 µg/mL (≈ 6.12 µM) in assay [2]; 6.2 µg/mL (≈ 23.7 µM) in [3]. For the same compound, the MIC turned out to be 12.5 µg/mL (≈ 47.8 µM) in the assay on Streptococcus pyogenes; 0.4 µg/mL (≈ 1.53 µM) against Enterobacter cloacae; 1.6 µg/mL (≈ 6.12 µM) against Proteus mirabilis; 0.8 µg/mL (≈ 3.06 µM) in the assay with Bordetella pertussis; 0.8 µg/mL (≈ 3.06 µM) in the assay on Klebsiella pneumoniae; 0.8 µg/mL (≈ 3.06 µM) with Serratia marcescens. In addition, the MIC in assay [4] was determined as 0.4 µg/mL (≈ 1.53 µM); in the assay with Pseudomonas aeruginosa, 12.5 µg/mL (≈ 47.8 µM).

In the case of `Cc1c(F)cc2c(=O)c(C(=O)O)cn3c2c1CC[C@@H]3C`, the MIC amounted to 0.8 µg/mL (≈ 2.91 µM) in the assay on Enterococcus faecalis [1]; 0.1 µg/mL (≈ 0.363 µM) in the assay on Escherichia coli; 0.006 µg/mL (≈ 0.0218 µM) against Haemophilus influenzae; 0.025 µg/mL (≈ 0.0908 µM) against Staphylococcus aureus; 0.05 µg/mL (≈ 0.182 µM) in assay [2]; 0.8 µg/mL (≈ 2.91 µM) in [3]. The MIC amounted to 1.6 µg/mL (≈ 5.81 µM) in the assay with Streptococcus pyogenes; 0.1 µg/mL (≈ 0.363 µM) in the assay with Enterobacter cloacae; 0.4 µg/mL (≈ 1.45 µM) in the assay on Proteus mirabilis; 0.012 µg/mL (≈ 0.0436 µM) with Bordetella pertussis; 0.1 µg/mL (≈ 0.363 µM) against Klebsiella pneumoniae; 0.2 µg/mL (≈ 0.727 µM) in the assay on Serratia marcescens. Further, the MIC in assay [4] was found to be 0.05 µg/mL (≈ 0.182 µM); with Pseudomonas aeruginosa, 3.1 µg/mL (≈ 11.3 µM).

In the case of `Cc1c(F)cc2c(=O)c(C(=O)O)cn3c2c1CC[C@H]3C`, the MIC came to 12.5 µg/mL (≈ 45.4 µM) in the assay with Enterococcus faecalis [1]; 6.2 µg/mL (≈ 22.5 µM) against Escherichia coli; 0.4 µg/mL (≈ 1.45 µM) against Haemophilus influenzae; 3.1 µg/mL (≈ 11.3 µM) against Staphylococcus aureus; 6.2 µg/mL (≈ 22.5 µM) in [2]; 12.5 µg/mL (≈ 45.4 µM) in assay [3]. Moreover, the MIC against Streptococcus pyogenes turned out to be 12.5 µg/mL (≈ 45.4 µM); in the assay on Enterobacter cloacae it was 3.1 µg/mL (≈ 11.3 µM); with Proteus mirabilis it was 12.5 µg/mL (≈ 45.4 µM); against Bordetella pertussis it was 1.6 µg/mL (≈ 5.81 µM); in the assay on Klebsiella pneumoniae, 6.2 µg/mL (≈ 22.5 µM); against Serratia marcescens, 3.1 µg/mL (≈ 11.3 µM). In addition, the MIC in assay [4] came out at 3.1 µg/mL (≈ 11.3 µM); against Pseudomonas aeruginosa, 12.5 µg/mL (≈ 45.4 µM).

Turning to `Cc1c(F)cc2c(=O)c(C(=O)O)cn3c2c1CCC3C` (racemic) [IBAFLOXACIN], the MIC against Escherichia coli was 0.2 µg/mL (≈ 0.727 µM); in the assay on Haemophilus influenzae it was 0.006 µg/mL (≈ 0.0218 µM); in the assay with Staphylococcus aureus it was 0.05 µg/mL (≈ 0.182 µM); in assay [2] it was 0.1 µg/mL (≈ 0.363 µM); in assay [3], 0.8 µg/mL (≈ 2.91 µM); against Streptococcus pyogenes it was 0.8 µg/mL (≈ 2.91 µM). The MIC in the assay with Enterobacter cloacae amounted to 0.2 µg/mL (≈ 0.727 µM); against Proteus mirabilis, 0.8 µg/mL (≈ 2.91 µM); against Enterococcus faecalis [5], 0.8 µg/mL (≈ 2.91 µM); against Bordetella pertussis it was 0.025 µg/mL (≈ 0.0908 µM); with Klebsiella pneumoniae it was 0.2 µg/mL (≈ 0.727 µM); in the assay on Serratia marcescens it was 0.4 µg/mL (≈ 1.45 µM). Further, the MIC was found to be 0.1 µg/mL (≈ 0.363 µM) in [4] and 6.2 µg/mL (≈ 22.5 µM) in the assay on Pseudomonas aeruginosa.
